≈ marks a conversion by molar mass, not a printed value. Read-outs that look alike come from different tables or passages of the source.
What was measured:
[1] = tested on: S. aureus SH1000 sensitive strain; test: MIC against S. aureus SH1000 sensitive strain; type: cell-based, Staphylococcus aureus; details: for MIC: Staphylococcus aureus, read-out: MIC S. aureus Sensitive SH1000
[2] = molecular target: S. pneumonia PheRS (Streptococcus pneumoniae, UniProt Q97S36); test: tRNA aminoacylation scintillation proximity assay, S. pneumonia PheRS; type: biochemical
Chain of S. pneumonia PheRS (Q97S36 whole entry): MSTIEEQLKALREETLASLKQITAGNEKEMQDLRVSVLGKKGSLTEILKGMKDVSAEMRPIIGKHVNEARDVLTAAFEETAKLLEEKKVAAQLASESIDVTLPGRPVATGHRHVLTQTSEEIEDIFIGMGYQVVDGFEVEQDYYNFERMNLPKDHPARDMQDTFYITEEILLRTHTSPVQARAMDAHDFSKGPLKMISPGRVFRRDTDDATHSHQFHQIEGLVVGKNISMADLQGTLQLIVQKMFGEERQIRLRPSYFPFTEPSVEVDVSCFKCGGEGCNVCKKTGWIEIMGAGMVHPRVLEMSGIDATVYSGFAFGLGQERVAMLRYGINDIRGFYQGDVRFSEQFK
Chain of S. pneumonia PheRS (Q97S34 whole entry, further chain): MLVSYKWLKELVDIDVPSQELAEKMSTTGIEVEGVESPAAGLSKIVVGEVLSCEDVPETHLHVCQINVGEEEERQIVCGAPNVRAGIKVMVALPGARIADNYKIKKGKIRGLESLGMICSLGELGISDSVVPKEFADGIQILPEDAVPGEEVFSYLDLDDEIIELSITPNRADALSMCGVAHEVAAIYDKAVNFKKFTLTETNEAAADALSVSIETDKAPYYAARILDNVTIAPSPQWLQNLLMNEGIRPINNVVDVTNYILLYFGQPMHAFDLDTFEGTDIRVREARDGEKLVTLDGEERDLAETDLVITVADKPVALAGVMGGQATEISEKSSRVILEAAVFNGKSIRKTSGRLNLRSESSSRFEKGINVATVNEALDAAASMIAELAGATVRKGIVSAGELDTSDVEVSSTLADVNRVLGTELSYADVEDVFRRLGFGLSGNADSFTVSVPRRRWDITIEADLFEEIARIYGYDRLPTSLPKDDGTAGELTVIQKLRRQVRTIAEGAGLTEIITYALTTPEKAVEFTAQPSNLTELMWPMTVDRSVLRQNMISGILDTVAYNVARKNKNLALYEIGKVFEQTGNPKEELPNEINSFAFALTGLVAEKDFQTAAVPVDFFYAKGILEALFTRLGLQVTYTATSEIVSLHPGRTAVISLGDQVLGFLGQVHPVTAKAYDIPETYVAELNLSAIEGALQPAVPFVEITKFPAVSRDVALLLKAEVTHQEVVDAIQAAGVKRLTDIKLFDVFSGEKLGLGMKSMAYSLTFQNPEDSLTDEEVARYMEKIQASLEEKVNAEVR
Summary of the method: (§1)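 E. coli tRNA was added and incubated 1 h at 37 °C, then stopped with EDTA. Poly-L-lysine yttrium silicate SPA beads in citric acid were added for 1 h before scintillation counting. DMSO-only controls were included, and IC50 came from a sigmoidal dose-response fit.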

[3] = molecular target: P. aeruginosa PheRS (Pseudomonas aeruginosa, UniProt Q9I0A3); test: tRNA aminoacylation scintillation proximity assay, P. aeruginosa PheRS; type: biochemical
Chain of P. aeruginosa PheRS (Q9I0A3 whole entry): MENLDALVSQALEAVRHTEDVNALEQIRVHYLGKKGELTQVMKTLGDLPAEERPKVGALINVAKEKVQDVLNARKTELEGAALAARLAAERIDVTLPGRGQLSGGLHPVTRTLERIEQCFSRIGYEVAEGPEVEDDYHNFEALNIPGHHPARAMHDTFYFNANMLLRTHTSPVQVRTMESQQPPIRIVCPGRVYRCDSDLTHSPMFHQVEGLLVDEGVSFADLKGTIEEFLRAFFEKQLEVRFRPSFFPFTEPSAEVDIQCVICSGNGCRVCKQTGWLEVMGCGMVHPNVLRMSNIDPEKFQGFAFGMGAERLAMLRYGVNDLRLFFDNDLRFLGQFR
Chain of P. aeruginosa PheRS (Q9I0A4 whole entry partner): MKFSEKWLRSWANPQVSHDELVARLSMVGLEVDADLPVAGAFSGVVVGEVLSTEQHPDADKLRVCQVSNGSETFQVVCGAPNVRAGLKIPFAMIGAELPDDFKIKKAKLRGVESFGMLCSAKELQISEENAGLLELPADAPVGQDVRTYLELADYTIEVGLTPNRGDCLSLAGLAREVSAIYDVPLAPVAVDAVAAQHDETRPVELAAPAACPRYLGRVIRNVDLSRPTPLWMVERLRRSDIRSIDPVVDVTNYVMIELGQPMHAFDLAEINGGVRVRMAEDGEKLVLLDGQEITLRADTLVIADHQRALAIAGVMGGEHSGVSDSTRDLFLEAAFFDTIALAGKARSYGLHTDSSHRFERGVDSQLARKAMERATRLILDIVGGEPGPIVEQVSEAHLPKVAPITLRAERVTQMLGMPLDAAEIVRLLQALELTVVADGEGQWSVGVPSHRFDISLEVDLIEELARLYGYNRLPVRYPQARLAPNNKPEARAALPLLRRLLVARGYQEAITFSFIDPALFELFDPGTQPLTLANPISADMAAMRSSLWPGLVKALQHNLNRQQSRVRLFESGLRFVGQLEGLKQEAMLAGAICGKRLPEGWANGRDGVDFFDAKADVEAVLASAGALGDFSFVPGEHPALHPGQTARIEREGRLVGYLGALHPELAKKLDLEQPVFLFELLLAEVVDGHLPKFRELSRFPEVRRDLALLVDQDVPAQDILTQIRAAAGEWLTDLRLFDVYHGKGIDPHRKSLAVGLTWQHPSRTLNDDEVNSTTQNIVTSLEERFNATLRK
Summary of the method: as §1

[4] = tested on: S. aureus ATCC 29213 sensitive; test: MIC by microbroth dilution; type: cell-based
Summary of the method: (§2)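 Broth microdilution per international standard ISO […]. The panel covered clinical isolates and NCTC/ATCC control organisms, including resistant phenotypes, and ampicillin was run alongside as comparator.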

[5] = tested on: S. aureus NCTC 12493 mecA resistant; test: MIC by microbroth dilution; type: cell-based
Summary of the method: as §2

[6] = tested on: K. pneumoniae 21856 sensitive; test: MIC by microbroth dilution; type: cell-based, Klebsiella pneumoniae
Summary of the method: as §2

[7] = tested on: P. mirabilis NCTC 10975 sensitive; test: MIC by microbroth dilution; type: cell-based, Proteus mirabilis
Summary of the method: as §2

[8] = tested on: P. aeruginosa ATCC 27853 sensitive; test: MIC by microbroth dilution; type: cell-based, Pseudomonas aeruginosa
Summary of the method: as §2

[9] = tested on: S.enteritidis8204 sensitive; test: MIC by microbroth dilution; type: cell-based, Salmonella enteritidis
Summary of the method: as §2

[10] = tested on: A.baumannii572 sensitive; test: MIC by microbroth dilution; type: cell-based, Acinetobacter baumannii
Summary of the method: as §2

[11] = tested on: B.cepacia NCTC 10661 sensitive; test: MIC by microbroth dilution; type: cell-based
Summary of the method: as §2

[12] = tested on: E. faecalisATCC 29212 sensitive; test: MIC by microbroth dilution; type: cell-based, Enterococcus faecalis
Summary of the method: as §2

[13] = tested on: E. faecalis NCTC 12201 vanA resistant; test: MIC by microbroth dilution; type: cell-based, Enterococcus faecalis
Summary of the method: as §2

[14] = tested on: E. faecalis ATCC 51299 vanB resistant; test: MIC by microbroth dilution; type: cell-based, Enterococcus faecalis
Summary of the method: as §2

[15] = tested on: E. coli ATCC 25922 sensitive; test: MIC by microbroth dilution; type: cell-based
Summary of the method: as §2

[16] = tested on: E. faecium 16568 sensitive; test: MIC by microbroth dilution; type: cell-based; details: Enterococcus faecium
Summary of the method: as §2

[17] = tested on: the tested bacteria (variety of clinically important pathogens); test: MIC by microbroth dilution, summary in text for the panel of pathogens; type: cell-based; details: read-out: MIC, no inhibitory activity
[18] = tested on: E. faecalis sensitive and vanA and vanB resistant strains; test: MIC by microbroth dilution, summary in text for E. faecalis strains; type: cell-based; details: Enterococcus faecalis, read-out: moderate inhibitory activity (MIC)
Summary of the method: as §2

[19] = Staphylococcus aureus, ATCC29213
[20] = Staphylococcus aureus, NCTC12493
[21] = Pseudomonas aeruginosa, ATCC27853
[22] = Enterococcus faecalis, ATCC29212
[23] = Enterococcus faecalis, NCTC12201
[24] = Enterococcus faecalis, ATCC51299

Compound	MIC [1] [µg/mL]	IC50 [2] [µM]	IC50 [3] [µM]	MIC [4, 19] [µg/mL]	MIC [5, 20] [µg/mL]	MIC ([6]; Klebsiella pneumoniae) [µg/mL]	MIC ([7]; Proteus mirabilis, NCTC10975) [µg/mL]	MIC [8, 21] [µg/mL]	MIC ([9]; Salmonella enterica) [µg/mL]	MIC ([10]; Acinetobacter baumannii) [µg/mL]	MIC [12, 22] [µg/mL]	MIC [13, 23] [µg/mL]	MIC [14, 24] [µg/mL]	MIC [16] [µg/mL]	MIC ([15]; Escherichia coli, ATCC25922) [µg/mL]	MIC [17] [µg/mL]	also measured
COc1cc(OC)cc(C(=O)Nc2nnc(CCn3cnc4ccccc43)s2)c1 [11a, N-(5-(2-(1H-benzimidazol-1-yl)ethyl)-1,3,4-thiadiazol-2-yl)-3,5-dimethoxybenzamide]	> 128	345	742	–	–	–	–	–	–	–	–	–	–	–	–	–	–
O=C(Nc1nnc(CCn2cnc3ccccc32)s1)c1ccc(F)cc1 [11b, N-(5-(2-(1H-benzimidazol-1-yl)ethyl)-1.3.4-thiadiazol-2-yl)-4fluorobenzamide]	–	–	–	–	–	–	–	–	–	–	–	–	–	–	–	–	MIC S. aureus Sensitive SH1000 ([1]; S. aureus SH1000 sensitive strain): >128 µg/mL; IC50 ([2]; read-out: S. pneumonia PheRS IC50, aminoacylation SPA, 0.2 μM enzyme): 685 µM; IC50 ([3]; read-out: P. aeruginosa PheRS IC50, aminoacylation SPA, 0.08 μM enzyme): 907 µM; MIC ([4]; S. aureus ATCC 29213 sensitive): >128 µg/mL; MIC ([5]; S. aureus NCTC 12493 mecA resistant): 128 µg/mL (≈ 348 µM); MIC ([6]; K. pneumoniae 21856 sensitive): >128 µg/mL; MIC ([7]; P. mirabilis NCTC 10975 sensitive): >128 µg/mL; MIC ([8]; P. aeruginosa ATCC 27853 sensitive): >128 µg/mL; MIC ([9]; S.enteritidis8204 sensitive): >128 µg/mL; MIC ([10]; A.baumannii572 sensitive): >128 µg/mL; MIC [11]: >128 µg/mL; MIC ([12]; E. faecalis ATCC 29212 sensitive): 64 µg/mL (≈ 174 µM); MIC ([13]; E. faecalis NCTC 12201 vanA resistant): 32 µg/mL (≈ 87.1 µM); MIC ([14]; E. faecalis ATCC 51299 vanB resistant): 64 µg/mL (≈ 174 µM); MIC ([15]; E. coli ATCC 25922 sensitive): >128 µg/mL
CCSc1nnc(CCCn2cnc3ccccc32)n1-c1ccccc1 [16a, 1-(3-(5-(Ethylthio)-4-phenyl-4H-1,2,4-triazol-3-yl)propyl)-1H-benzimidazole]	> 128	561	343	> 128	> 128	> 128	> 128	> 128	> 128	> 128	> 128	> 128	> 128	> 128	> 128	≥ 128	–
CCCSc1nnc(CCCn2cnc3ccccc32)n1-c1ccccc1 [16b, 1-(3-(4-Phenyl-5-(propylthio)-4H-1,2,4-triazol-3-yl)propyl)1H-benzimidazole]	> 128	390	375	–	–	–	–	–	–	–	–	–	–	–	–	–	–
CCSc1nnc(CCCn2cnc3c(N)ncnc32)n1-c1ccccc1 [17a, 9-(3-(5-(Ethylthio)-4-phenyl-4H-1,2,4-triazol-3-yl)propyl)-9H-purin-6-amine]	> 128	619	199	> 128	128 (≈ 336 µM)	> 128	> 128	> 128	> 128	> 128	> 128	64 (≈ 168 µM)	64 (≈ 168 µM)	–	> 128	≥ 128	MIC [18]: 32 to 64 µg/mL (≈ 84.1 to 168 µM)
CCCSc1nnc(CCCn2cnc3c(N)ncnc32)n1-c1ccccc1 [17b, 9-(3-(4-Phenyl-5-(propylthio)-4H-1,2,4-triazol-3-yl)propyl)-9H-purin-6-amine]	> 128	686	294	> 128	> 128	> 128	> 128	> 128	> 128	> 128	> 128	> 128	> 128	> 128	> 128	≥ 128	–
CC1(C)S[C@@H]2[C@H](NC(=O)[C@H](N)c3ccccc3)C(=O)N2[C@H]1C(=O)O [Amp, ampicillin, reference compound]	–	–	–	4 (≈ 11.4 µM)	> 128	> 128	> 128	> 128	–	> 128	–	16 (≈ 45.8 µM)	–	4 (≈ 11.4 µM)	–	–	–

From publication PMC6959494 (Egyptian journal of chemistry, 2018)
